The values that follow come from ChEMBL document CHEMBL1177876, “Design and synthesis of 10-alkoxy-5, 6-dihydro-triazolo[4,3-d]benzo[f][1,4]oxazepine derivatives with anticonvulsant activity” (Eur J Med Chem, 2010).

Each structure is given as a SMILES string. Active and inactive are the calls of the source.

For data set [1], the species on record is Mus musculus. Put plainly: Protective index, ratio of TD50 for mouse by rotarod test to ED50 for mouse by MES test. The class given is functional.
Data set [2] has as its system Mus musculus. Description: Anticonvulsant activity in mouse assessed as pentylenetetrazole-induced clonic seizures at 30 mg/kg, ip administered 30 mins before pentylenetetrazole challenge measured after 0.5 hrs. The data set is classed as functional. The conditions noted are these: route intraperitoneal.
Data set [3] concerns Mus musculus. Description: Anticonvulsant activity in mouse assessed as pentylenetetrazole-induced tonic seizures at 30 mg/kg, ip administered 30 mins before pentylenetetrazole challenge measured after 0.5 hrs. The data set is classed as functional. Particulars: route intraperitoneal.
Data set [4] deals with Mus musculus. Description: Anticonvulsant activity in mouse assessed as isoniazid-induced clonic seizures at 30 mg/kg, ip administered 30 mins before isoniazid challenge measured after 1 hr. The class given is functional. The conditions noted are these: route intraperitoneal.
For data set [5], the system named is Mus musculus. Put plainly: Anticonvulsant activity in mouse assessed as isoniazid-induced tonic seizures at 30 mg/kg, ip administered 30 mins before isoniazid challenge measured after 1 hr. The class given is functional. The conditions noted are these: route intraperitoneal.
The subject of data set [6] is Mus musculus. Put plainly: Anticonvulsant activity in mouse assessed as 3-mercaptopropionic acid-induced clonic seizures at 30 mg/kg, ip administered 30 mins before 3-mercaptopropionic acid challenge measured after 0.5 hrs. The class given is functional. Particulars: route intraperitoneal. Put shortly: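 Mice, 10 per group, dosed i.p. with 30 mg/kg. 30 min later they received 3-mercaptopropionic acid 60 mg/kg sc in saline. Each mouse was observed alone for 0.5 h for seizures.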

For data set [7], the system named is Mus musculus. Put plainly: Anticonvulsant activity in mouse assessed as 3-mercaptopropionic acid-induced tonic seizures at 30 mg/kg, ip administered 30 mins before 3-mercaptopropionic acid challenge measured after 0.5 hrs. The data set is classed as functional. The conditions noted are these: route intraperitoneal. Put shortly: (§1)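 KunMing mice (18–22 g) in groups of 10 received the test agent, dissolved in DMSO, i.p. 30 min before challenge. The challenge was 3-mercaptopropionic acid, 60 mg/kg in saline, given s.c. Mice were then held in individual cages and observed for 0.5 h for seizures and death.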

The test system of data set [8] is Mus musculus. Description: Anticonvulsant activity in mouse assessed as thiosemicarbazide-induced clonic seizures at 30 mg/kg, ip administered 30 mins before thiosemicarbazide challenge measured after 2.5 hrs. The class given is functional. The conditions noted are these: route intraperitoneal. The method, boiled down: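 Thiosemicarbazide challenge, 50 mg/kg i.p., given 30 min after 30 mg/kg i.p. test compound. Mice, 10 per group, were caged individually and observed for 2.5 h. Clonic and tonic seizures and lethality were recorded.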

Data set [9] has as its system Mus musculus. Put plainly: Anticonvulsant activity in mouse assessed as thiosemicarbazide-induced tonic seizures at 30 mg/kg, ip administered 30 mins before thiosemicarbazide challenge measured after 2.5 hrs. The class given is functional. The conditions noted are these: route intraperitoneal. The method, boiled down: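 Mice (KunMing, 18–22 g, n = 10 per group) were pretreated i.p. with compound in DMSO. After 30 min, thiosemicarbazide was given at 50 mg/kg i.p. Animals were caged individually and observed for 2.5 h, and the number of clonic seizures, tonic seizures and deaths was recorded.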

The test system of data set [10] is Mus musculus. Description: Anticonvulsant activity in mouse assessed as bicuculline-induced clonic seizures at 30 mg/kg, ip administered 30 mins before bicuculline challenge measured after 0.5 hrs. The class given is functional. Particulars: route intraperitoneal. Put shortly:
(§2)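 Bicuculline 2.7 mg/kg sc, injected 15–45 min after preparation, given 30 min after 30 mg/kg i.p. test compound. Mice, 10 per group, were isolated and watched for at least 30 min for clonic and tonic seizures and lethality.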

Data set [11] deals with Mus musculus. Put plainly: Anticonvulsant activity in mouse assessed as bicuculline-induced tonic seizures at 30 mg/kg, ip administered 30 mins before bicuculline challenge measured after 0.5 hrs. Particulars: route intraperitoneal. The data set is classed as functional. The method, boiled down: as §2
The subject of data set [12] is Mus musculus. Description: Anticonvulsant activity in mouse assessed as bicuculline-induced death at 30 mg/kg, ip administered 30 mins before bicuculline challenge measured after 0.5 hrs. The data set is classed as functional. Particulars: route intraperitoneal. The method, boiled down: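 Groups of 10 KunMing mice (18–22 g) were dosed i.p. with compound in DMSO. After 30 min they received bicuculline, 2.7 mg/kg s.c., injected within 15–45 min of preparation because of its instability. Mice were isolated and watched for at least 30 min, and clonic seizures, tonic seizures and lethality were recorded.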

In data set [13] the test system is Mus musculus. Put plainly: Anticonvulsant activity in mouse assessed as protection against maximal electroshock-induced seizures at 100 mg/kg, ip measured after 0.5 hrs. The data set is classed as functional, organism-based. More on the design: dose 100 mg/kg. Put shortly:
(§3)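 Phase-I MES screen in KunMing mice, 18–22 g. Compounds dissolved in DMSO and given i.p. at 30, 100 or 300 mg/kg. The MES test followed the NIH ADD protocol and was read at 0.5 h and 4 h after dosing. Six mice per group, scored as number protected/number tested.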

The test system of data set [14] is Mus musculus. Description: Anticonvulsant activity in mouse assessed as protection against maximal electroshock-induced seizures at 30 mg/kg, ip measured after 0.5 hrs. More on the design: dose 30 mg/kg. The data set is classed as functional, organism-based. The method, boiled down: as §3
For data set [15], the system named is Mus musculus. Description: Anticonvulsant activity in mouse assessed as protection against maximal electroshock-induced seizures at 10 mg/kg, ip measured after 0.5 hrs. More on the design: dose 10 mg/kg. The data set is classed as functional, organism-based.
Data set [16] has as its system Mus musculus. Description: Anticonvulsant activity in mouse assessed as protection against maximal electroshock-induced seizures at 300 mg/kg, ip measured after 4 hrs. The class given is functional, organism-based. More on the design: dose 300 mg/kg. Put shortly:
as §3

Data set [17] has as its system Mus musculus. Put plainly: Anticonvulsant activity in mouse assessed as protection against maximal electroshock-induced seizures at 100 mg/kg, ip measured after 4 hrs. The data set is classed as functional, organism-based. The arrangement: dose 100 mg/kg. Put shortly:
as §3

Data set [18] deals with Mus musculus. Put plainly: Anticonvulsant activity in mouse assessed as protection against maximal electroshock-induced seizures at 30 mg/kg, ip measured after 4 hrs. The data set is classed as functional, organism-based. The arrangement: dose 30 mg/kg. Put shortly:
as §3

Data set [19] has as its system Mus musculus. Put plainly: Anticonvulsant activity in mouse assessed as protection against maximal electroshock-induced seizures at 10 mg/kg, ip measured after 4 hrs. The class given is functional, organism-based. The arrangement: dose 10 mg/kg.
Data set [20] relates to Mus musculus. Description: Anticonvulsant activity in ip dosed mouse assessed as protection against maximal electroshock-induced seizures. The class given is functional. Put shortly: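 KunMing mice, 18–22 g, compounds in DMSO, given i.p. at a range of doses, groups of 10. MES test per NIH ADD program. Read-out was seizure protection, with at least three points in the 10–90% range.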

Data set [21] is described as follows: Neurotoxicity in ip dosed mouse assessed as time spent on rotarod by rotarod test. The class given is toxicity, organism-based. The conditions noted are these: in vivo. The method, boiled down:
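Rotarod neurotoxicity in KunMing mice, 18–22 g, compounds in DMSO given i.p. Mice were pretrained on a 3.2 cm diameter rod at 10 rpm. Toxicity was defined as failure to stay on the rod for at least 1 min in each trial.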

For data set [22], the system named is Mus musculus. Put plainly: Anticonvulsant activity in mouse assessed as 3-mercaptopropionic acid-induced death at 30 mg/kg, ip administered 30 mins before 3-mercaptopropionic acid challenge measured after 0.5 hrs. The conditions noted are these: route intraperitoneal. The class given is functional. The method, boiled down: as §1

On to `NC(=O)N1c2ccccc2C=Cc2ccccc21` [CARBAMAZEPINE], for which, in data set [1], the PI is recorded as 6.4. For the same compound, the Activity in [2] is given as 100%; in [3] it was 0%; in data set [4], 60%; in data set [5] it was 0%; in data set [6] it was 100%; in [7] it was 0%. For the same compound, the Activity in data set [8] turned out to be 100%; in [9] it was 0%; in data set [10], 100%; in data set [11] it was 0%; in data set [12], 20%.
`CCCCCCCOc1ccc2c(c1)-c1nncn1CCO2`: the outcome in data set [13], in data set [14] and in [15] was Active. Moreover, the outcome in data set [16], in data set [17], in data set [18] and in data set [19] was inactive. For the same compound, the ED50 in data set [20] is 6.9 mg/kg. The TD50 in [21] amounted to 65.7 mg/kg. Also, the PI in data set [1] worked out at 9.5. Further, the Activity came out at 80% in data set [2]; 0% in data set [3]; 0% in data set [4]; 0% in data set [5]; 100% in [6]; 0% in data set [7]. In addition, the Activity in data set [22] is listed as 20%; in [8] it was 100%; in data set [9], 30%; in data set [10], 100%; in data set [11], 0%.
